ChEMBL document CHEMBL2163259, “ADME-guided design and synthesis of aryloxanyl pyrazolone derivatives to block mutant superoxide dismutase 1 (SOD1) cytotoxicity and protein aggregation: potential application for the treatment of amyotrophic lateral sclerosis” (J Med Chem, 2012)
Active and inactive are the calls of the source.

Columns and labels:
[1] = system: Mus musculus; experiment: Neuroprotective activity in SOD1 G93A mutant B6SJL mouse ALS model assessed as life extension at 1 mg/kg administered qd for 1 week (reference value: 125.7 +/- 4.9 days); assay type: functional
[2] = system: Mus musculus; experiment: Neuroprotective activity in SOD1 G93A mutant B6SJL mouse ALS model assessed as life extension administered qd starting at 6 weeks of age throughout life
[3] = system: Plasma; experiment: Plasma protein binding in human; assay type: ADME, cell-free
[4] = Efflux ratio of permeability from basolateral to apical side over apical to basolateral side in human Caco2 cells; assay type: ADME, cell-based; settings: Caco-2
[5] = molecular target: Cytochrome P450 3A4 (Homo sapiens, UniProt P08684); experiment: Inhibition of CYP3A4 using midazolam as substrate; assay type: ADME
Cytochrome P450 3A4, sequence (P08684 whole entry): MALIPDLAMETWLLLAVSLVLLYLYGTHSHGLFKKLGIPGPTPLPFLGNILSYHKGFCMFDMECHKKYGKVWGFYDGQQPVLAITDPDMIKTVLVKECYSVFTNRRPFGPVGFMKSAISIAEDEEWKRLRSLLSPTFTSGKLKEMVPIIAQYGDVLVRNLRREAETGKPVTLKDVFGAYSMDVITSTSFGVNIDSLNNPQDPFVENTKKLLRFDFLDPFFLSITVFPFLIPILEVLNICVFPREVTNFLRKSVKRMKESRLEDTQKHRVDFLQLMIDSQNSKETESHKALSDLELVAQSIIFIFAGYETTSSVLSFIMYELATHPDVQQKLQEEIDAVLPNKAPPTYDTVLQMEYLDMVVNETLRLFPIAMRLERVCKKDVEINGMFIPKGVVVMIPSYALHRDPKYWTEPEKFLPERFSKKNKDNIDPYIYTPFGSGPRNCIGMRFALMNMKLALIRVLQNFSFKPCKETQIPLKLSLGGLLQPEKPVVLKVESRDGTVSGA
Outline: (§1)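 Reversible inhibition of CYP isozymes in human liver microsomes, each isozyme with a single probe substrate. CYP3A4 tested with both testosterone and midazolam. IC50 determined.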

[6] = system: Rattus norvegicus; experiment: Dose normalised AUC in Sprague-Dawley rat at 1 mg/kg, po; assay type: ADME, organism-based; set-up: dose 1 mg/kg, route oral; settings: in vivo
Outline: (§2)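 Sprague-Dawley rats given a single 1 mg/kg bolus, intravenous or oral. Plasma PK parameters (AUC, dose-normalised AUC, half-life, clearance, Vss, Cmax, Tmax, oral bioavailability) derived from plasma levels.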

[7] = species: Homo sapiens; experiment: Inhibition of human nicotinic acetylcholine receptor at 10 uM by radioligand displacement assay
Outline: (§3)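 Single concentration of 10 μM, tested in duplicate as part of a contracted panel of 68 in vitro enzyme and receptor assays. The panel covers common adverse CNS, cardiovascular, pulmonary and genotoxic targets.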

[8] = molecular target: Muscarinic acetylcholine receptor M2 (Homo sapiens) (UniProt P08172); experiment: Inhibition of human muscarinic M2 receptor at 10 uM by radioligand displacement assay; outline: as §3
Muscarinic acetylcholine receptor M2 (Homo sapiens), sequence (P08172 whole entry): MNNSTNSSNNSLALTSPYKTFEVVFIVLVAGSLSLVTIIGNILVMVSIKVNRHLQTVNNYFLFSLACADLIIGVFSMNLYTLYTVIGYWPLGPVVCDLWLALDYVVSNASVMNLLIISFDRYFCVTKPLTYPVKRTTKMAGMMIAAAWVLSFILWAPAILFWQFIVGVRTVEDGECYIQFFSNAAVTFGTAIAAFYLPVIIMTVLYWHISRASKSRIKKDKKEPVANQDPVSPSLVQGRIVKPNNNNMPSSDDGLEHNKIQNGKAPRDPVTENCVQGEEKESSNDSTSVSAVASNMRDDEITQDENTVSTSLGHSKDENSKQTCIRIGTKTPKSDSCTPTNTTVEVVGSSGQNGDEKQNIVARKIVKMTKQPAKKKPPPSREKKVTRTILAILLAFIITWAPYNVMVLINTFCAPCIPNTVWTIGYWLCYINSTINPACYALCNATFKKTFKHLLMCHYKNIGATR

[9] = molecular target: 5-hydroxytryptamine receptor 1A (Homo sapiens) (UniProt P08908); experiment: Inhibition of human 5HT1A receptor at 10 uM by radioligand displacement assay
Outline: (§4)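 LeadProfilingScreen panel of 68 in vitro enzyme and receptor assays. Compound tested at 10 μM in duplicate.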

[10] = molecular target: Substance-P receptor (Homo sapiens) (UniProt P25103); experiment: Inhibition of human tachykinin NK1 receptor at 10 uM by radioligand displacement assay; outline: as §3
Substance-P receptor (Homo sapiens), sequence (P25103 whole entry): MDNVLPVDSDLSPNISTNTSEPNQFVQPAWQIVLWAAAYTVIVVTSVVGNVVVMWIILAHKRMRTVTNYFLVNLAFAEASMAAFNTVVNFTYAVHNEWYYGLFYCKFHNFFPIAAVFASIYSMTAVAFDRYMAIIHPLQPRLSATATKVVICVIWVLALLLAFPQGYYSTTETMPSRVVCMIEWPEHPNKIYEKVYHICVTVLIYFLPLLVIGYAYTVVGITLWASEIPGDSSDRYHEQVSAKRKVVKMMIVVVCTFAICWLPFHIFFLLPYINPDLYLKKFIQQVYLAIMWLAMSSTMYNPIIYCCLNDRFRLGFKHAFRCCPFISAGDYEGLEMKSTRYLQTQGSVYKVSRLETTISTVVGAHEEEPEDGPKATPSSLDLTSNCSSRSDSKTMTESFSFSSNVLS

[11] = Plasma concentration in B6SJL mouse at 300 mg/kg after 3 hrs by mass spectrometry; assay type: ADME, organism-based; set-up: dose 300 mg/kg
Outline: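 B6SJL mice were given a single 300 mg/kg intraperitoneal bolus. Blood and brain were collected at 0, 1, 3, 6, 12 and 24 h, flash-frozen in liquid nitrogen and stored at -80 °C. Samples were analyzed by mass spectrometry with ESI ionization in MRM mode.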

[12] = species: Oryctolagus cuniculus; experiment: Inhibition of rabbit Purinergic P2X receptor at 10 uM by radioligand displacement assay; assay type: tissue-based; outline: as §3
[13] = molecular target: Cysteinyl leukotriene receptor 1 (Homo sapiens) (UniProt Q9Y271); experiment: Inhibition of human cysteinyl CysLT1 receptor at 10 uM by radioligand displacement assay; outline: as §4
Cysteinyl leukotriene receptor 1 (Homo sapiens), sequence (Q9Y271 whole entry): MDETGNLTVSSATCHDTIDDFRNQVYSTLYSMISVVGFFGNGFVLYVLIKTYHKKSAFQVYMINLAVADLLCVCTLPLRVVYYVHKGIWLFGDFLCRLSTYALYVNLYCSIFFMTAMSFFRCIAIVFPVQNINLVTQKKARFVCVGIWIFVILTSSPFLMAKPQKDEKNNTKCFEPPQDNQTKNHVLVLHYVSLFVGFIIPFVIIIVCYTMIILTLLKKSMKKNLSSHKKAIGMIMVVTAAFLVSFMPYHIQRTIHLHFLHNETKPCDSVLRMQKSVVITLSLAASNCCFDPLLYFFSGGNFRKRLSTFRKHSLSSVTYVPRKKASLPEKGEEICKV

[14] = Half life in Sprague-Dawley rat at 1 mg/kg, po; assay type: ADME, organism-based; set-up: dose 1 mg/kg, route oral; settings: in vivo; outline: as §2
[15] = molecular target: Sodium-dependent noradrenaline transporter (Homo sapiens) (UniProt P23975); experiment: Inhibition of human norepinephrine transporter at 10 uM by radioligand displacement assay; outline: as §3
Sodium-dependent noradrenaline transporter (Homo sapiens), sequence (P23975 whole entry): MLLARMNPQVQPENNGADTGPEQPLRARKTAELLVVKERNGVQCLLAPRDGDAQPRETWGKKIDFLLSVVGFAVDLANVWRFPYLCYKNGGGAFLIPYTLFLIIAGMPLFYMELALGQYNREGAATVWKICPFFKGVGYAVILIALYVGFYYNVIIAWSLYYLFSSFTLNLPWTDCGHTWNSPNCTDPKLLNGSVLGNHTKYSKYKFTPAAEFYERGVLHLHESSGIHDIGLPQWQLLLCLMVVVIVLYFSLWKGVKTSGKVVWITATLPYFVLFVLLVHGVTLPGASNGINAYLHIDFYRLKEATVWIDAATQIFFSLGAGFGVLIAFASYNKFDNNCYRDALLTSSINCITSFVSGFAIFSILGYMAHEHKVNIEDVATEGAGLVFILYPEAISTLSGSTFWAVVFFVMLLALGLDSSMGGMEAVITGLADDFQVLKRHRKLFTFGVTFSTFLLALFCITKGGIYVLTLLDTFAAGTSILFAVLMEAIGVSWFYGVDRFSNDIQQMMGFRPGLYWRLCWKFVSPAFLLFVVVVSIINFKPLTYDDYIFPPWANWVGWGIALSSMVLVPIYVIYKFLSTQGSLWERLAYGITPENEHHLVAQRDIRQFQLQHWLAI

[16] = system: Superoxide dismutase [Cu-Zn] (Homo sapiens), P00441 [G94A]; experiment: Inhibition of SOD1 G93A mutant aggregation-induced cytotoxicity in human HeLa cells by cytotoxicity protection assay; assay type: cell-based
Superoxide dismutase [Cu-Zn] (Homo sapiens), P00441 [G94A], sequence (P00441 whole entry G94A): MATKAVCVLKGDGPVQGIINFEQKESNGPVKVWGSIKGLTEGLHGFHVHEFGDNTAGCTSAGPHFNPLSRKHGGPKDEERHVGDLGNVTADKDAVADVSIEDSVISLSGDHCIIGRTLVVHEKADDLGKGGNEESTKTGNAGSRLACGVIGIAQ

[17] = molecular target: Alpha-2A adrenergic receptor (Homo sapiens) (UniProt P08913); experiment: Inhibition of human adrenergic alpha2A receptor at 10 uM by radioligand displacement assay; outline: as §4
[18] = system: Rattus norvegicus; experiment: Oral bioavailability in Sprague-Dawley rat at 1 mg/kg; assay type: ADME, organism-based; settings: in vivo
Outline: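 Sprague-Dawley rats received a single bolus of 1 mg/kg, given both intravenously and orally. Plasma PK parameters, including oral bioavailability (F%), were derived from the two routes.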

[19] = molecular target: Cytochrome P450 2D6 (Homo sapiens, UniProt P10635); experiment: Inhibition of CYP2D6; assay type: ADME; outline: as §1
[20] = system: Cerebral cortex neuron; experiment: Cytoprotection in rat Primary cortical neurons incubated for 24 hrs and measured 72 hrs post compound dose by cytotoxicity protection assay; assay type: functional, cell-based
Outline: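 Primary cortical neurons from E18 Sprague-Dawley or Fischer 344 rat brain, dissociated with papain (2 mg/mL, 30 min, 37 °C), plated on poly-D-lysine at 20,000 cells/well, cultured 5 days (~90% neurons). Six-point dose response from 100 μM top, roughly one-third dilutions; 24 h pre-incubation, then MG132 100 nM. Viability read 48 h later by Calcein-AM (1 μM, 20 min, RT) fluorescence. Active = viability ≥5 SD above MG132 controls.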

[21] = molecular target: Alpha-1B adrenergic receptor (Rattus norvegicus) (UniProt P15823); experiment: Inhibition of rat adrenergic alpha1B receptor at 10 uM by radioligand displacement assay; outline: as §3
[22] = species: Rattus norvegicus; experiment: Inhibition of rat GABA transporter at 10 uM by radioligand displacement assay; outline: as §3
[23] = system: Plasma; experiment: Plasma protein binding in rat; assay type: ADME, cell-free
[24] = system: Superoxide dismutase [Cu-Zn] (Homo sapiens), P00441 [G94A]; experiment: Inhibition of SOD1 G93A mutant aggregation-induced cytotoxicity in human SH-SY5Y cells by cytotoxicity protection assay; assay type: cell-based
[25] = molecular target: Gamma-aminobutyric acid type B receptor subunit 1 (Homo sapiens) (UniProt Q9UBS5); experiment: Inhibition of human GABAB1A receptor at 10 uM by radioligand displacement assay; outline: as §4
Gamma-aminobutyric acid type B receptor subunit 1 (Homo sapiens), sequence (Q9UBS5 whole entry): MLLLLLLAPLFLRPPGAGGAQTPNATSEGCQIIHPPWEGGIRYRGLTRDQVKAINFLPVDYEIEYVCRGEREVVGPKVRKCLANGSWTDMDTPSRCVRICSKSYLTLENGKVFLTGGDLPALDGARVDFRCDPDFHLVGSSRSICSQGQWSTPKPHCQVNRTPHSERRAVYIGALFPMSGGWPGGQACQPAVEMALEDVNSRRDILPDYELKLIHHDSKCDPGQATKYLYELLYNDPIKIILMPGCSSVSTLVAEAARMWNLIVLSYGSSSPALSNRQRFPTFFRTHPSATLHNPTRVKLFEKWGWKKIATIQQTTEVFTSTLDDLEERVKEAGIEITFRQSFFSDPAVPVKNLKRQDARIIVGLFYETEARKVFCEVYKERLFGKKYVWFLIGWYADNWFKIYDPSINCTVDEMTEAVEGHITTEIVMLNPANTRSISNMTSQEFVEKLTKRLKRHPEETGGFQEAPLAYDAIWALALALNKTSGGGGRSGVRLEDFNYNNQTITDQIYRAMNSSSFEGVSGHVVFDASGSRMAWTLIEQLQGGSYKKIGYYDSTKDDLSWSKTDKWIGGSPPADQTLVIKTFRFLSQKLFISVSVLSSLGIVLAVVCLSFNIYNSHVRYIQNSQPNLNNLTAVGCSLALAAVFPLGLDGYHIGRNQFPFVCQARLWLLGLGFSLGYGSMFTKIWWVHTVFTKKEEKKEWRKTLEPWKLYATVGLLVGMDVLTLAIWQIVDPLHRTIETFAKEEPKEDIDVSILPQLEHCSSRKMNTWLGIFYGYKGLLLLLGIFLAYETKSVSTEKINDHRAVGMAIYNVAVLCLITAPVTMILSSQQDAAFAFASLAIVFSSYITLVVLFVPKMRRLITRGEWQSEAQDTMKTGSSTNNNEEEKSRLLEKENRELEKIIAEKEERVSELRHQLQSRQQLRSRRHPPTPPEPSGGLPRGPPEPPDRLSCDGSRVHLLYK

[26] = species: Mus musculus; experiment: Inhibition of mouse IL-1 at 10 uM by radioligand displacement assay; outline: as §3
[27] = molecular target: Histamine H1 receptor (Homo sapiens) (UniProt P35367); experiment: Inhibition of human histamine H1 receptor at 10 uM by radioligand displacement assay; outline: as §3
[28] = molecular target: Androgen receptor (Rattus norvegicus) (UniProt P15207); experiment: Inhibition of rat testosterone receptor at 10 uM by radioligand displacement assay; outline: as §3
[29] = molecular target: Pyroglutamylated RF-amide peptide receptor (Homo sapiens) (UniProt Q96P65); experiment: Inhibition of human GPR103 receptor at 10 uM by radioligand displacement assay; outline: as §4
[30] = molecular target: L-type calcium channel, dihydropyridine site (Rattus norvegicus, UniProt P22002+P27732+Q02485); experiment: Inhibition of rat calcium channel L-type, dihydropyridine site at 10 uM by radioligand displacement assay; outline: as §3
[31] = molecular target: Platelet-activating factor receptor (Homo sapiens) (UniProt P25105); experiment: Inhibition of platelet activating factor receptor at 10 uM by radioligand displacement assay; outline: as §3
Platelet-activating factor receptor (Homo sapiens), sequence (P25105 whole entry): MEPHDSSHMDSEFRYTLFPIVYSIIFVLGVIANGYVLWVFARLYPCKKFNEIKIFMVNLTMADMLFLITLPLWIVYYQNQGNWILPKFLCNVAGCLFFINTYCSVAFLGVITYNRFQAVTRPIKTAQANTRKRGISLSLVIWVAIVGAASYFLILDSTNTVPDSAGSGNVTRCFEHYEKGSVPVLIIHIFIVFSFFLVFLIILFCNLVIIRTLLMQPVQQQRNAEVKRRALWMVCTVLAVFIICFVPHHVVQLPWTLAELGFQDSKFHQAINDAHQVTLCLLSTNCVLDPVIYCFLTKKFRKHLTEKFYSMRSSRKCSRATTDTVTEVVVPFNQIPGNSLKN

[32] = molecular target: Neuropeptide Y receptor type 1 (Homo sapiens) (UniProt P25929); experiment: Inhibition of human Neuropeptide Y Y1 receptor at 10 uM by radioligand displacement assay; outline: as §4
Neuropeptide Y receptor type 1 (Homo sapiens), sequence (P25929 whole entry): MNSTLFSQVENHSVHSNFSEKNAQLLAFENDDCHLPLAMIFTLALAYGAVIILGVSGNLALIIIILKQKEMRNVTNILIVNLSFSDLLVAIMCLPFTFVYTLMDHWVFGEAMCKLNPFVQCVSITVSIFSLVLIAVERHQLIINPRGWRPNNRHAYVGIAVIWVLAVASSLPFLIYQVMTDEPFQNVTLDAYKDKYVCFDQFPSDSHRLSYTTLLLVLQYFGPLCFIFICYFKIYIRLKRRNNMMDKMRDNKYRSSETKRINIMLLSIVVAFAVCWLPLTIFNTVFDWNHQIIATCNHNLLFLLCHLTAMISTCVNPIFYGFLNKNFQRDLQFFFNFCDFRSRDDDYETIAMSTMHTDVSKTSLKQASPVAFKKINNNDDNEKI

[33] = system: Caco-2; experiment: Apparent permeability from basolateral to apical side in human Caco2 cells; assay type: ADME, cell-based
[34] = molecular target: Cytochrome P450 2C9 (Homo sapiens, UniProt P11712); experiment: Inhibition of CYP2C9; assay type: ADME; outline: as §1
Cytochrome P450 2C9, sequence (P11712 whole entry): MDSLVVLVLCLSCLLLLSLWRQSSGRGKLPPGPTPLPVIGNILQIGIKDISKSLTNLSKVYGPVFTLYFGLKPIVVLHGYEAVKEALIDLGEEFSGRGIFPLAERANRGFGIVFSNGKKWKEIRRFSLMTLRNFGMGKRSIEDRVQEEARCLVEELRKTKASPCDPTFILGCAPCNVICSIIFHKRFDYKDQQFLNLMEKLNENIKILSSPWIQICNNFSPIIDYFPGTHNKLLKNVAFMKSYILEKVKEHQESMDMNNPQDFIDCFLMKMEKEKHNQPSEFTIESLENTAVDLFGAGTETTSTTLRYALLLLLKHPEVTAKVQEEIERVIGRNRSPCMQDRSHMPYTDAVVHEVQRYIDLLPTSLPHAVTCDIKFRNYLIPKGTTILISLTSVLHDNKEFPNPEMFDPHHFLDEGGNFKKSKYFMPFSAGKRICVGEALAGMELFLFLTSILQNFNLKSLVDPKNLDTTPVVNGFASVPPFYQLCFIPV

## O=c1cc(COc2cc(Cl)cc(Cl)c2)[nH][nH]1
[1]
  Survival: 129.2 days
[2]
  Activity: Dose-dependent effect
[3]
  PPB: 98%
[4]
  efflux ratio: 0.4
[5]
  IC50: > 50 µM
[6]
  AUC/dose: 50 ng·h/mL/mg/kg
[7]
  inhibition: 7%
[8]
  inhibition: -2%
[9]
  inhibition: -6%
[10]
  inhibition: 3%
[11]
  concentration at 3 h: 342 µM
[12]
  inhibition: 1%
[13]
  inhibition: 0%
[14]
  half-life: 3.6 h
[15]
  inhibition: -10%
[16]
  inhibition: Active
[17]
  inhibition: 8%
[18]
  F: 27%
[19]
  IC50: > 50 µM
[20]
  Activity: Active
[21]
  inhibition: 0%
[22]
  inhibition: -4%
[23]
  PPB: 98%
[24]
  inhibition: Active
[25]
  inhibition: -7%
[26]
  inhibition: 3%
[27]
  inhibition: 1%
[28]
  inhibition: 3%
[29]
  inhibition: 3%
[30]
  inhibition at 10 µM: -5%
[31]
  inhibition: -1%
[32]
  inhibition: -1%
[33]
  Papp: 14.1 ×10⁻⁶ cm/s
[34]
  IC50: > 50 µM
